# In the library only some 1.7% were active in any assay of this set; here they are far more common.
# Neddyl block: cullin neddylation inhibition; P61081+Q13564; TR-FRET cullin neddylation, biochemical; inhibition, % at 25 µM; 360,000 compounds, 0.58% hits; in the data active = inhibition above about 36%
# DSG3 Ab inh: human desmoglein-3 autoantibody binding inhibition; DSG3-coupled beads, scFv-anti-DSG3-GFP binding, flow cytometry; active compounds read low; AID 588358; 310,000 compounds, 0.48% hits; binding (percent of control), % at 10 µM;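 active = binding more than 3 SD below its plate's average and above zero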;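 also: hits lower antibody fragment binding to DSG3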
# Target sequence (P32926 whole entry, looked up, the tested form may be a part): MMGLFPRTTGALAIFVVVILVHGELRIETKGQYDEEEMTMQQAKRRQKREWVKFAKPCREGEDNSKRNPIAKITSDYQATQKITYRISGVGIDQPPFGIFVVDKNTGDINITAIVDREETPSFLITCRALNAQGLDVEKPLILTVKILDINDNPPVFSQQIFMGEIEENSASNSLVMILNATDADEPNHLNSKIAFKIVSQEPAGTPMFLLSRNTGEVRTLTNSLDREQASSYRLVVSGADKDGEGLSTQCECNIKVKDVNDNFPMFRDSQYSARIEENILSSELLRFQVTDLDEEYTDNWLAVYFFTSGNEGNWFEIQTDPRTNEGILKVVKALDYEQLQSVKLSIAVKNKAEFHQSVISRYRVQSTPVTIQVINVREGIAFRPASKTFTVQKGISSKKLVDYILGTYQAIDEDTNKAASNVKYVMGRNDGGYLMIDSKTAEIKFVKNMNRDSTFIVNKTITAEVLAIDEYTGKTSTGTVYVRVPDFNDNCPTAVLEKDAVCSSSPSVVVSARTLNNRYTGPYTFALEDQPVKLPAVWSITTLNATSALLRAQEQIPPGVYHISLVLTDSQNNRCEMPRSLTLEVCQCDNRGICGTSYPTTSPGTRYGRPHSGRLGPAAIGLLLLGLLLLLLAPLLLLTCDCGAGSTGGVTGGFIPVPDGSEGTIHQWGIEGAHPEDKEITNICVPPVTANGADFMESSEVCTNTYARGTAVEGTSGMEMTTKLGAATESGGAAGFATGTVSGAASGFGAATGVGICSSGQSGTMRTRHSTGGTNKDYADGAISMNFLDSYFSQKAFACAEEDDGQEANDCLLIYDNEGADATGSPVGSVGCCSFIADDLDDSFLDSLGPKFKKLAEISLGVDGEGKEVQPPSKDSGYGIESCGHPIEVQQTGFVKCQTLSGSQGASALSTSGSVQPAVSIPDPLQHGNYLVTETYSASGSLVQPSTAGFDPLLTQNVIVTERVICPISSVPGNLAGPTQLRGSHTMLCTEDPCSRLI
# Efflux pump mplx: blocks antifungal efflux pumps in multiplex yeast assay; S. cerevisiae Candida pump triplex, Nile Red efflux; inhibition, % at 10 µM; 330,000 compounds, 0.44% hits; AID 485275;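 active = plate passing quality check with inhibition over a set limit, or well fluorescence over plate mean plus 4 SD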;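 also: Nile Red retained in pooled yeast measured as flow cytometry median fluorescence; 0% = buffer negative control and 100% = Enniatin B positive control; higher means more Nile Red kept so more efflux inhibition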
# Arr AP2 block: human beta-arrestin and AP2 interaction inhibition. inhibition, % at 10 µM. FITC-arrestin peptide / GST-AP2 beads, flow cytometry; AP2 beta2 appendage carries R879A mutation. 340,000 compounds, 0.31% hits;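 active = inhibition above a set limit, near 3 SD of compounds lacking own fluorescence, cut at about 54% in these data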;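 also: plate controls were DMSO wells for no effect and 5 µM unlabelled arrestin peptide for full effect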
#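 System: GST-tagged AP2 beta2-adaptin appendage (R879A) on 4 µm glutathione beads / Reagent: FITC-arrestin peptide, 50 nM / Detection: HyperCyt-sampled flow cytometry, FL1 channel, ex 488/em 535 nm / Timing: 12 min plus 1 h, RT / Buffer or medium: PBS plus Tween 20 (0.05%) and BSA (0.1%)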
# Starred values were filed as active, the others as inactive; i = inactive; ? = inconclusive; · = not tested or not shown.
SMILES,Neddyl block,DSG3 Ab inh,Efflux pump mplx,Arr AP2 block
Fc1ccc(NC(=S)NN=Cc2ccccc2Cl)cc1,-23,92,·,-7
Cc1ccc(NC(=O)COC(=O)CCC(=O)c2cccs2)c(C)c1,-3,91*,0,5
COc1ccc(C(=O)c2no[n+]([O-])c2C(=O)c2ccc(OC)cc2)cc1,-7,114,0,-8
Cc1ccc(NC(=O)C2(C)CCCN(C(C)C)C2)cc1C (centres undefined),-8,·,·,·
Cc1ccc2[nH]c3ccccc3c(=O)c2c1,·,92,0,1
COc1ccc2oc(C(=O)OC(C)C(=O)N(C)c3ccccc3)c(C)c2c1 (centres undefined),56*,99,0,50
CCN(C(=O)c1ccc(S(=O)(=O)N2CCCC2)cc1)C1CCS(=O)(=O)C1 (centres undefined),1,114,0,6
COc1cccc2c(Nc3ccccc3C)cc(C)nc12,5,101,0,-1
Cc1ccc(S(=O)(=O)c2nc(S(=O)(=O)c3ccc(C)cc3)c(NCc3ccco3)s2)cc1,-41,94,0,19
Cc1cc(NC(=O)COC(=O)c2nccnc2N)n(-c2ccccc2)n1,68*,123,0,-8
NS(=O)(=O)c1ccc(CCNC(=O)Cc2ccc(S(=O)(=O)N3CCCC3)s2)cc1,1,97,0,-4
COC(=O)c1ccc(C2NC(=S)N(c3ccccc3)C(C)=C2C(=O)Nc2ccccc2OC)cc1 (centres undefined),-44,-8.8*,0,-3
CN1C(=O)[C@@H]2[C@H](C1=O)[C@@H]1C(=O)Nc3ccccc3C(=O)N1[C@@H]2c1ccc(Br)cc1,-2,107,0,0
CCCN(CC(=O)Nc1ccc(C(N)=O)cc1)CC(=O)Nc1ccc(Cl)cc1Cl,-1,101,0,0
COc1ccc(/C=N/Nc2cc(C)nc3c(C)cccc23)cc1,52*,120,0,0
Cc1nc2oc3ccccc3c(=O)c2cc1C(=O)O,-19,102,0,-2
CC(C(=O)NCC1CCCO1)N(C(=O)c1snc(C(N)=O)c1N)c1ccccc1 (centres undefined),30,103,0,-6
Fc1ccc(CSc2ncnc3c2oc2ccccc23)cc1,i,69*,0,8
COc1cccc(NC(=O)CN(C)C(=O)C(CCSC)NC(=O)c2ccco2)c1 (centres undefined),4,106,0,-4
O=C(Cn1nc(-c2ccco2)ccc1=O)Nc1ccc(Br)cc1,45*,109,0,-22
C=CCn1c(SCC(=O)N(C)C2CCS(=O)(=O)C2)nnc1-c1ccncc1 (centres undefined),-8,101,0,19
COC(=O)[C@@H]1Cc2c([nH]c3ccccc23)C2CCC(=O)N21 (some centres undefined),11,100,0,32
CCc1nc(Nc2ccncc2)c2oc3ccccc3c2n1,42*,99,0,-9
COc1ccc(N2C(=O)c3ccccc3NC23CCC(C)CC3)cc1 (centres undefined),45*,·,0,14
Cc1ccc(-c2c(C#N)c(N)nc3c2CCCCC3)o1,41*,99,0,-1
SMILES,Neddyl block,DSG3 Ab inh,Efflux pump mplx,Arr AP2 block
COc1ccccc1OCC(=O)NCC1CCCN(C(=O)c2cccc(C)c2)C1 (centres undefined),2,108,·,·
O=C(CN(Cc1ccccc1)C(=O)CCC(=O)Nc1nccs1)NCC1CCCO1 (centres undefined),-2,0.3*,0,1
Cc1ccccc1N(CC(=O)NCCc1ccccc1)C(=O)c1csnn1,-1,102,0,-8
COc1cc(Cl)ccc1OC1(C)CCN(Cc2ccc(-c3ccccn3)cc2)C1 (centres undefined),-3,·,·,·
COc1ccc(/C=C/C(=O)NC(=S)Nc2cc([N+](=O)[O-])ccc2O)cc1OC,-34,85*,0,12
CC1CCCN(C(=O)CSc2nnc(-c3cccnc3)n2C2CCCCC2)C1 (centres undefined),-2,61*,0,6
COC(=O)c1c(F)c(F)c(N2CCOCC2)c(F)c1F,13,83,0,0
O=C(CSc1ccc(Br)cc1)NCC(c1ccco1)N1CCCCC1 (centres undefined),3,107,0,1
O=C(COC(=O)c1cnccn1)c1ccc(C2CCCCC2)cc1,-33,107,0,21
CC(=O)Nc1ccc(/C=C/c2nc3ccccc3o2)cc1,47*,?,0,-11
S=c1[nH]nc(-c2cc(-c3ccccc3)n[nH]2)n1/N=C/c1ccc(Br)s1,63*,·,0,-16
CC(C)c1cccc(C(C)C)c1OC(=O)[C@H]1OC(c2ccc(Br)cc2)=C[C@@H]1c1ccc(Br)cc1,-49,98,0.8*,-5
CCN(CC)c1ccc(/C=N/NC(=O)c2ccc3nc[nH]c3c2)c(O)c1,38*,99,0,3
Cc1cccc(Nc2nnc(SCC(=O)c3ccc(Br)s3)s2)c1C,-323,97,0,5
Cc1ccc(Cl)cc1N(CC(=O)NCc1ccc2c(c1)OCO2)S(C)(=O)=O,-2,112,0,27
Clc1cccc(Nc2nc(N3CCOCC3)nc(N3CCOCC3)n2)c1,4,47*,0,3
CN1CCN(C(c2ccccn2)c2cc(Cl)c3cccnc3c2O)CC1 (centres undefined),8,99,0,10
CCCn1c(CNS(=O)(=O)c2ccc(C)cc2)nc2ccccc21,-11,66*,0,1
COC(=O)c1ccc(C2C(Oc3ccccc3)C(=O)N2CCc2ccc(OC)c(OC)c2)cc1 (centres undefined),8,83*,0,14
CCOC(=O)c1[nH]c2ccccc2c1NC(=O)c1ccc2c(c1)OCO2,6,-8.4*,0,12
C=CCN1C=C/C(=C\C=C(C#N)C#N)c2ccccc21,-30,91,0,3
S=c1[nH]nc(COc2ccccc2)n1/N=C/C=C/c1ccco1,-1,81*,0,0
O=c1c2nnn(-c3ccccc3)c2ncn1C/C=C/c1ccccc1,-6,70*,0,8
O=C(c1ccc(C(F)(F)F)cc1)N1CCN(c2ccc(N3CCOCC3)nn2)CC1,59*,126,0,-21
O=C(c1ccc(-c2ccccc2)cc1)N1CCN(c2nc3ccccc3o2)CC1,-12,69*,·,-3
SMILES,Neddyl block,DSG3 Ab inh,Efflux pump mplx,Arr AP2 block
CCOC(=O)c1[nH]c2cc(OC)c(OC)cc2c1NC(=O)c1ccc2c(c1)OCO2,26,17*,0,-4
COc1ccc2oc(C(=O)OCC(=O)N(C)CC(=O)Nc3ccc(C)cc3)c(C)c2c1,41*,97,0,-2
Cc1ccc(C(=O)N(CC(=O)NC2CCCC2)Cc2cccs2)s1,-10,76*,0,-3
Cc1cc(Oc2ccccc2F)nc(NCc2ccccc2)n1,7,-3.2*,·,-1
Cc1nnc(SCC(=O)Nc2ccc(C(N)=O)cc2)n1-c1ccccc1,2,98,0,11
COc1cc(C(=O)Nc2nc3ccc(S(C)(=O)=O)cc3s2)cc(OC)c1C,-21,101,0,-1
CC(C)NC(=O)/C=C/C(=O)O,3,101,0,5
CC(C)c1ccc(NC(=O)[C@@H]2CCC(=O)N2C2OC(=O)c3ccccc32)cc1 (some centres undefined),4,99,0,11
COc1cccc(NC(=O)Cc2c(C(=O)O)[nH]c3ccccc23)c1,1,97,0,0
CC(C)(C)NS(=O)(=O)c1ccc(NC(=O)c2cc(-c3ccccc3)nc3ccccc23)cc1,-6,65*,0,11

# Bioassay records as filed in PubChem BioAssay.
